Laboratory results as given in ChEMBL document CHEMBL4808178 (J Med Chem, 2021).
Activity calls are given as the source filed them. No cut-off for these calls is given here.

How the values were obtained:
PC-3 = assay: Cytotoxicity against human PC3 cells assessed as reduction in cell viability incubated for 72 hrs by MTT assay; assay type: functional, cell-based; conditions: PC-3, 72 h
Procedure, shortened: (§1)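 About 5 × 10³ cells/well, seeded overnight at 37 °C, 5% CO₂, in DMEM or RPMI-1640 with 10% FBS and antibiotics. DMSO-dissolved compounds diluted in medium, exposure 72 h.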

HCT-116 [1] = assay: Cytotoxicity against human HCT-116 cells assessed as reduction in cell viability incubated for 72 hrs by MTT assay; assay type: functional, cell-based; conditions: HCT-116, 72 h; procedure, shortened: as §1
MCF7 = assay: Cytotoxicity against human MCF7 cells assessed as reduction in cell viability incubated for 72 hrs by MTT assay; assay type: functional, cell-based; conditions: MCF7, 72 h; procedure, shortened: as §1
HT-29 = assay: Cytotoxicity against human HT-29 cells assessed as reduction in cell viability incubated for 72 hrs by MTT assay; assay type: functional, cell-based; conditions: HT-29, 72 h
T-24 = assay: Cytotoxicity against human T24 cells assessed as reduction in cell viability incubated for 72 hrs by MTT assay; assay type: functional, cell-based; conditions: T-24, 72 h; procedure, shortened: as §1
L02 = assay: Cytotoxicity against human L02 cells assessed as reduction in cell viability incubated for 72 hrs by MTT assay; assay type: cell-based; conditions: L02, 72 h; procedure, shortened: as §1
[2] = target: T1, Aldehyde dehydrogenase 1A1 (Homo sapiens) (UniProt P00352); assay: Inhibition of ALDH1A1 in human HCT116 cells at 5 uM after 24 hrs by aldefluor staining based fluorescence analysis; assay type: cell-based; conditions: HCT-116
T1 sequence (whole entry): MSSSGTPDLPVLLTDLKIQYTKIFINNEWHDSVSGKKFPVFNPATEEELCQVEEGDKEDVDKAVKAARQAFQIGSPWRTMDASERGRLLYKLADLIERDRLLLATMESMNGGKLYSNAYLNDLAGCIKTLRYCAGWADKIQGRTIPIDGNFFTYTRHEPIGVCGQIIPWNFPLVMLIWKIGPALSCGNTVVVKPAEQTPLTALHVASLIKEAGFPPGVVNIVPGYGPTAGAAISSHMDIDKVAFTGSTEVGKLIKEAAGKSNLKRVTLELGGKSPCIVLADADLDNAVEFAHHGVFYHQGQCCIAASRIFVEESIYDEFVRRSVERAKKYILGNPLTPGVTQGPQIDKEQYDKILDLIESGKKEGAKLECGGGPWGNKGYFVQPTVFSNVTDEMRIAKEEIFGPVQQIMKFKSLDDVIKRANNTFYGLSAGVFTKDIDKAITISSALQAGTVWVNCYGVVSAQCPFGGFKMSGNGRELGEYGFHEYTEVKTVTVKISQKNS
Procedure, shortened: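 HCT-116 cells, 2 × 10⁵/well, grown overnight at 37 °C, 5% CO₂, then treated 24 h (vehicle DMSO). Aldefluor staining read in FITC channel by FACS for proportion of ALDH⁺ cells; DEAB-pretreated cells set baseline fluorescence.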

HCT-116 [3] = assay: Inhibition of cell stemness in human HCT116 cells assessed as inhibition of CD44+/CD133+ expression at 20 uM after 24 hrs by flow cytometry analysis; assay type: functional
Procedure, shortened: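 ALDH⁺ HCT-116 subpopulation sorted by flow cytometry; 2 × 10⁵ cells/well seeded overnight at 37 °C, 5% CO₂; treated 20 μM for 24 h (vehicle DMSO); stained with PE anti-CD133 and FITC anti-CD44 30 min; CD44⁺/CD133⁺ read by flow cytometry.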

HCT-116 [4] = assay: Inhibition of cell stemness in human HCT116 cells assessed as morphological alterations at 5 uM after 10 days by microscopic analysis; assay type: functional, cell-based; conditions: time 10.0 day
Procedure, shortened: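 Sorted ALDH⁺ HCT-116 cells, 800/well, in serum-free DMEM with B27 (1:50), EGF 20 ng/mL, β-FGF 10 ng/mL; co-incubated with compound (5 μM) or DMSO vehicle for 10 days; sphere number, diameter and morphology scored from microscopy images; mean ± SD, n = 3.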

HCT-116 [5] = assay: Induction of apoptosis in human HCT116 cells assessed as viable cells at 5 uM after 24 hrs by annexin V-FITC/propidium iodide staining based flow cytometry (reference value: 88.3%); assay type: functional; conditions: read-out: Activity
HCT-116 [6] = assay: Induction of apoptosis in human HCT116 cells assessed as early apoptotic cells at 5 uM after 24 hrs by annexin V-FITC/propidium iodide staining based flow cytometry (reference value: 1%); assay type: functional
HCT-116 [7] = assay: Induction of apoptosis in human HCT116 cells assessed as late apoptotic cells at 5 uM after 24 hrs by annexin V-FITC/propidium iodide staining based flow cytometry (reference value: 5.1%); assay type: functional
HCT-116 [8] = assay: Induction of apoptosis in human HCT116 cells assessed as necrotic cells at 5 uM after 24 hrs by annexin V-FITC/propidium iodide staining based flow cytometry (reference value: 5.6%); assay type: functional
HCT-116 [9] = assay: Induction of cell cycle arrest in human HCT116 cells assessed as accumulation at G0/G1 phase at 20 uM after 24 hrs by propidium iodide-staining based flow cytometry (reference value: 48.89%); assay type: functional
HCT-116 [10] = assay: Induction of cell cycle arrest in human HCT116 cells assessed as accumulation at S phase at 20 uM after 24 hrs by propidium iodide-staining based flow cytometry (reference value: 36.43%); assay type: functional
HCT-116 [11] = assay: Induction of cell cycle arrest in human HCT116 cells assessed as accumulation at G2/M phase at 20 uM after 24 hrs by propidium iodide-staining based flow cytometry (reference value: 14.67%); assay type: functional
[12] = Tmax in Sprague-Dawley rat at 25 mg/kg, po measured up to 48 hrs by LC-MS/MS analysis; assay type: ADME, organism-based; conditions: in vivo
Procedure, shortened: (§2)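 Overnight-fasted male SD rats (250−270 g, n = 3/group), single oral 25 mg/kg in 5% CMC-Na (reference sodium salt in phosphate buffer); plasma at 0.25–48 h (12 timepoints), stored −40 °C; LC−MS/MS with internal-standard calibration 3–3000 ng/mL; parameters fitted by model.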

[13] = Cmax in Sprague-Dawley rat at 25 mg/kg, po measured up to 48 hrs by LC-MS/MS analysis; assay type: ADME, organism-based; set-up: route oral, dose 25 mg/kg, time <=48; conditions: in vivo
Procedure, shortened: (§3)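 Overnight-fasted male SD rats (about 250−270 g), three per group, single oral 25 mg/kg; test compound suspended in 5% CMC-Na, control as sodium salt in phosphate buffer. Blood sampled 0.25–48 h, plasma by centrifugation, stored −40 °C, quantified by LC−MS/MS against plasma standard curve (3–3000 ng/mL) with internal standard; model-fitted PK parameters.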

[14] = Half life in Sprague-Dawley rat at 25 mg/kg, po measured up to 48 hrs by LC-MS/MS analysis; assay type: ADME, organism-based; conditions: in vivo; procedure, shortened: as §3
[15] = Clearance in Sprague-Dawley rat at 25 mg/kg, po measured up to 48 hrs by LC-MS/MS analysis; assay type: ADME, organism-based; conditions: in vivo; procedure, shortened: as §3
[16] = AUC(0 to t) in Sprague-Dawley rat at 25 mg/kg, po measured up to 48 hrs by LC-MS/MS analysis; assay type: ADME, organism-based; set-up: route oral, dose 25 mg/kg, time <=48; conditions: in vivo; procedure, shortened: as §3
[17] = AUC(0 to infinity) in Sprague-Dawley rat at 25 mg/kg, po measured up to 48 hrs by LC-MS/MS analysis; assay type: ADME, organism-based; set-up: route oral, dose 25 mg/kg, time <=48; conditions: in vivo; procedure, shortened: as §3
[18] = Volume of distribution in Sprague-Dawley rat at 25 mg/kg, po measured up to 48 hrs by LC-MS/MS analysis; assay type: ADME, organism-based; conditions: in vivo; procedure, shortened: as §2
[19] = MRT(0 to t) in Sprague-Dawley rat at 25 mg/kg, po measured up to 48 hrs by LC-MS/MS analysis; assay type: ADME, organism-based; conditions: in vivo; procedure, shortened: as §2
[20] = MRT(0 to infinity) in Sprague-Dawley rat at 25 mg/kg, po measured up to 48 hrs by LC-MS/MS analysis; assay type: ADME, organism-based; conditions: in vivo; procedure, shortened: as §2
HCT-116 [21] = assay: Antitumor activity against human HCT116 cells xenografted in BALB/c athymic nude mouse assessed as tumor growth inhibition at 60 mg/kg, po administered twice daily for 4 weeks and measured every 3 days; assay type: functional; conditions: HCT-116, po, 672 h, read-out: TGI
Procedure, shortened: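 Male BALB/c athymic nude mice, 5 weeks old, 16−18 g, given 0.2 mL of 5 × 10⁷ cells/mL HCT-116 in right armpit. At about 100 mm³, randomized to groups of five; intragastric dosing twice daily for 4 weeks. Tumor volume and body weight every 3 days; tumors weighed after sacrifice; organs HE-stained.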

- inhibition [2]: 61%
- Tmax [12]: 2 h
- Cmax [13]: 6790 ng/mL
- half-life [14]: 5.82 h
- CL/F [15]: 10.5 mL/min/kg
- AUC(0-t) at 48 h [16]: 38900 ng·h/mL
- AUC(0-inf) [17]: 40000 ng·h/mL
- Vd [18]: 2.39 L/kg
- MRT last at 48 h [19]: 6.45 h
- MRT inf [20]: 6.52 h
Compound: O=C(O)c1ccc2c(c1)nc(Nc1cccc(Cl)c1)c1ccncc12 [SILMITASERTIB]
- IC50 (PC-3): 12.8 µM
- IC50 (HCT-116 [1]): 13.2 µM
- IC50 (MCF7): 15.3 µM
- IC50 (HT-29): 16 µM
- IC50 (T-24): 12.9 µM
- IC50 (L02): 23 µM
- inhibition at 20 µM (HCT-116 [3]): 58%
- inhibition (HCT-116 [4]): Active
- viability at 5 µM (HCT-116 [5]): 80.7%
- Activity (HCT-116 [6]): 6.8%
- Activity (HCT-116 [7]): 8.3%
- Activity (HCT-116 [8]): 4.2%
- Activity (HCT-116 [9]): 62.48%
- Activity (HCT-116 [10]): 26.31%
- Activity (HCT-116 [11]): 11.21%
- inhibition in vivo at 60 mg/kg (HCT-116 [21]): 15%
